# UCH37 inh: inhibitors of human UCH37 deubiquitinase, primary screen, biochemical, Ub-AMC cleavage, fluorescence; Ubiquitin carboxyl-terminal hydrolase isozyme L5 (Homo sapiens), Q9Y5K5; purified proteasome/UCH37; inhibition, % (no concentration beside the values); hit rate 0.33% among 330,000; AID 588478, 2011;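 active = mean inhibition over replicate wells above about 20%, limit read from the data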;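 note: 0% = compound-free wells with enzyme and 100% = wells lacking proteasome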
#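 Signal – fluorescence, ex 355 nm, em 460 nm · System – Proteasome-bound UCH37 · Input – 0.15 nM proteasome as dispensed · Timing – 30 min preincubation with enzyme, 25 min cleavage at room temperature · Read-out basis – percent inhibition of cleavage signal versus uninhibited and no-proteasome wells · Medium – Tris-HCl pH 7.4 with ATP-MgCl2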
# beta cell repl: inducers of MIN6 beta-cell proliferation, primary screen, ATP luminescence, uHTS; MIN6 cells proliferation, ATPlite luminescence, 48 h; cells starved in 0.2% serum; 100% = growth in 10% serum; proliferation, % at 10 µM; hit rate 0.29% among 330,000;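 active = compounds whose signal lies at least 3.5 SD above the mean of all wells on their plate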;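 note: 0% = DMSO-treated cells in low-serum medium and 100% = 10% serum control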
# PG9 Ab binder: binders of HIV-1 gp120 antibody PG9, primary screen, biochemical, TR-FRET; TR-FRET gp120-PG9 antibody binding; inhibition, % at 6.7 µM; HIV-1 gp120 / PG9 antibody interaction; hit rate 0.43% among 360,000; in the data active = inhibition above about 8.5%
# CR mimetic SO: reduction of superoxide in aged yeast, primary screen, HTS; S. cerevisiae aged cells, superoxide DHE fluorescence; active compounds read low; superoxide response (% of plate mean), % at 10 µM; hit rate 0.18% among 330,000; AID 2690, 2010;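 active = superoxide response under a set limit, about three screen SD below normal, cut at about 65% in these data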;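 note: yeast aged for seven days with compound at 30 °C before DHE staining; 100% = average MFI of all compound-treated wells on the plate with controls excluded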
# NR1D1 modulator: modulators of Rev-erb alpha DNA binding, primary screen, biochemical, FITC-DNA, fluorescence polarization, uHTS | Nuclear receptor subfamily 1 group D member 1 (Homo sapiens), P20393 | Rev-erbα–FITC-DNA binding, 90 min | activity, % at 10 µM | hit rate 0.79% among 370,000;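 active = activity above about 14%, limit read from the data; passing the limit was not always enough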;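 note: 0% = DMSO wells with 35 nM protein and 100% = DMSO wells with 750 nM protein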
# Target sequence (P20393 whole entry, looked up): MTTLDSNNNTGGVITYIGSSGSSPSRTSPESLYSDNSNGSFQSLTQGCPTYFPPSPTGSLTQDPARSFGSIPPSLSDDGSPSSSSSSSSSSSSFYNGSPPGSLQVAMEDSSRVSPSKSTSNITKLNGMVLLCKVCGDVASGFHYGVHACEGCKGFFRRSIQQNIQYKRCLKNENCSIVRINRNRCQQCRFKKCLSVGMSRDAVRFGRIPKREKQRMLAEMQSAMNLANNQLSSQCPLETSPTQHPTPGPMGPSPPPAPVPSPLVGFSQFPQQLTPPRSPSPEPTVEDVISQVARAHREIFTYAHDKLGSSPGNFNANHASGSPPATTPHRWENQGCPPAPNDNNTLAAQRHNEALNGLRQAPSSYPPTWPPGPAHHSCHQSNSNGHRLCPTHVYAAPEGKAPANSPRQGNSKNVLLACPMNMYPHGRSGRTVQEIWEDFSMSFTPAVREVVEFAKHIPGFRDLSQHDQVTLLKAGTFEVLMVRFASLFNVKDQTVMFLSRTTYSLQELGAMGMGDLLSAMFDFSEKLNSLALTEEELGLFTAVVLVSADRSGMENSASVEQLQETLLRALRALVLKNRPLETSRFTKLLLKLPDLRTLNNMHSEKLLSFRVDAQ
# Rce1 inhib: yeast Rce1p protease inhibitors, primary screen, biochemical, fluorescence, cell-free homogeneous; yeast membranes, quenched prenylated peptide cleavage fluorescence; calls only; hit rate 0.27% among 290,000; AID 2563, 2010;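 active = fall in fluorescence gain of 50% or more versus controls, with final raw signal at or below 3038400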;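 note: plate controls were neutral control wells for no effect and wells lacking membranes for full effect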
# UCH37 confirm: retest of human UCH37 deubiquitinase inhibitors, confirmation, biochemical, Ub-AMC cleavage rate, fluorescence. Proteasome-bound UCH37. inhibition, % at 20 µM. hit rate 27% among 480. AID 624100, 2012. shares compounds with UCH37 inh;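 active = average inhibition over replicates above about 50%, so the earlier screening hit is confirmed, limit read from the data; inactive = the rest, counted as false positives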;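 note: based on cleavage rate fitted by regression over a 30 min kinetic read; 0% = proteasome plus Ub-AMC and 100% = Ub-AMC without proteasome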
# Numbers without * were called inactive; i = inactive; x = no result shown; ! = not confirmed by another sample. A selection: hits, their analogues and other compounds. The true share with any hit is near 1.9%.
SMILES,UCH37 inh,beta cell repl,PG9 Ab binder,CR mimetic SO,NR1D1 modulator,Rce1 inhib,UCH37 confirm
CNc1cc(CS(=O)c2ccccc2)nc(-c2ccccc2)n1 (centres undefined),-1.6,-0.2,-3.5,103.1,1.2,i,x
N#Cc1cn(-c2ccccc2)nc1C(=O)c1ccccc1,36.5*,0.7,-1.7,134.4,3.6,i,14.9
COc1ccc(C2CC2C(C)=NOC(=O)C2CC2)cc1 (centres undefined),2.5,x,x,x,x,x,x
CN1CCC[C@@H]1CCNC(=O)c1cccc2c1C(=O)c1ccc(N3CCCC3)cc1S2(=O)=O,52.2*,-0.2,-0.2,100.7,-1.1,x,13.0
CN(N=Cc1ccc(O)c(O)c1)c1nc(-c2ccccc2)cc(-c2ccccc2)n1,6.6,x,x,x,x,x,x
CC(=O)C(=NNc1ccc(Cl)cc1Cl)Sc1cccc2cccnc12,3.2,x,x,x,x,x,x
O=C1c2ccccc2C(=O)N1CCCP(=O)(O)CCc1ccccc1,4.0,-0.7,1.0,115.0,-4.6,i,x
CC(C)NC(=O)c1cnc(N2CCN(c3ccccn3)CC2)c2ccccc12,1.9,-1.5,0.4,90.2,0.2,i,x
CCCC1=C(C(=O)OCC)C(c2ccc(OC)c(C)c2OC)C(C#N)=C(N)O1 (centres undefined),30.8*,-1.5,-1.9,93.3,6.2,i,-38.8
CC(=NNC(=O)c1cccc(NN=C(C)c2cc(O)ccc2O)c1)c1cc(O)ccc1O,35.5*,x,x,x,x,x,-34.3
CCN1C(=O)C2(C(C(=O)c3ccc(C)o3)=C(O)C(=O)N2CCCN2CCOCC2)c2ccccc21 (centres undefined),46.4*,-1.1,1.4,114.0,-0.7,i,20.0
CCOc1ccc(CNC(=S)NN=Cc2ccncc2)cc1,43.8*,x,x,x,x,x,-11.0
CC(=O)Nc1ccc(S(=O)(=O)N2CCC(c3nc4ccc(C)cc4[nH]3)CC2)cc1,28.1*,0.9,1.1,107.0,0.7,i,12.4
COc1ccc(NS(=O)(=O)c2cccc(C(=O)NNC(=O)CNC(=O)c3ccccc3)c2)cc1,3.1,-2.8,-0.9,103.2,1.6,i,x
N#Cc1ccccc1NC(=O)c1ccccc1OCC(=O)Nc1ccc2c(c1)oc1ccccc12,0.0,-3.5,6.4,113.3,2.5,i,x
COc1ccc(NC(=O)c2cncc(Br)c2)c(S(=O)(=O)N2CCOCC2)c1,35.1*,0.2,1.9,100.5,0.5,i,5.7
CCc1ccc(C(C)=NNC(=O)CNC(=O)/C=C/c2ccco2)cc1,-0.3,x,x,x,x,x,x
NC1=C(Cl)C(=O)c2ccc(S(N)(=O)=O)cc2C1=O,89.1*,x,-17.4,x,-13.9,x,92.2*
COc1cccc(C=NNC(=S)NCc2ccco2)c1OC,-0.5,x,x,x,x,x,x
[O-][n+]1cccc2c(Br)cc(Br)c(O)c21,45.3*,-6.3,0.2,90.9,-1.5,x,19.9
CC(=NNC(=O)c1ccc(Br)o1)c1ccncc1,-13.2,x,x,x,x,x,x
CCOC(=O)c1sc2nc3c(cc2c1N)C(=O)CC(C)(C)C3,0.1,0.8,-1.6,146.6,1.9,x,x
CC(=O)N1c2ccc3ccccc3c2C2C=CCC2C1c1ccc(Br)cc1 (centres undefined),x,x,x,103.2,x,x,x
COc1cc(-c2nnc(SCC(=O)OC3CCCCC3)o2)cc(OC)c1OC,1.8,-4.1,-0.6,112.5,0.5,i,x
O=[N+]([O-])c1cccc(-c2ccc(C=NNC(=S)Nc3ccccc3)o2)c1,0.0,x,x,x,x,x,x
SMILES,UCH37 inh,beta cell repl,PG9 Ab binder,CR mimetic SO,NR1D1 modulator,Rce1 inhib,UCH37 confirm
COCCn1c(COc2ccc(C)cc2)nc2ccccc21,35.6*,-0.9,-0.2,94.8,2.1,i,3.1
CCCCOc1ccc(C=NNC(=O)C2CCCNC2=O)cc1 (centres undefined),3.7,x,x,x,x,x,x
COc1ccc2cc(CCNC(=O)C(C)(C)C)c(=O)[nH]c2c1,-1.0,-2.2,1.1,98.3,-5.1,i,x
Cn1cc(C(=O)c2ccc(Cl)cc2Cl)cc1C(=O)NN=C(N)COc1ccc(Cl)cc1,1.4,x,x,x,x,x,x
CC(=NNC(=O)c1cccc(C)c1)c1c(O)cc(C)oc1=O,7.7,x,x,x,x,x,x
CC1=NN(C(=O)CSCc2ccccc2)C(O)(c2ccccc2)C1 (centres undefined),31.8*,3.0,0.6,97.2,-0.2,i,16.0
C=C(c1ccccc1)c1ccccc1N,39.7*,-2.6,1.2,104.8,1.1,i,-2.0
CC(=NNc1nc(C)cc(-c2ccccc2)n1)c1cccc(N)c1,4.0,x,x,x,x,x,x
CCN1/C(=C\c2ccc3cc(C)ccc3[n+]2CC)Sc2cc(C)c(C)cc21,11.8,x,-3.2,x,8.3,i,x
O=C(NCc1ccccn1)C(=O)NN=Cc1ccc2c(c1)OCO2,12.7,x,x,x,x,x,x
CC1=C(SCc2ccccc2)C(=O)c2ccccc2C1=O,32.1*,x,0.3,x,3.2,x,47.9
COc1ccc(C=NS(=O)(=O)c2ccc(C)cc2)cc1,0.5,x,x,x,x,x,x
CC(=O)Nc1ccc(Sc2ccc([N+](=O)[O-])o2)cc1,27.7*,x,0.6,x,-2.5,x,25.8
Cn1c(Cc2nc3ccccc3n2C)nc2ccccc21,41.9*,2.2,-0.4,111.3,1.7,i,15.3
CC(=NNC(=O)CCc1ccccc1)c1ccc2c(c1)OCO2,-0.1,x,x,x,x,x,x
CC(=NNc1c([N+](=O)[O-])c(C)nn1C)c1ccc(F)cc1F,0.9,x,x,x,x,x,x
O=C(O)CSc1cc(NS(=O)(=O)c2cccc([N+](=O)[O-])c2)c2ccccc2c1O,30.5*,x,-2.3,x,1.9,i,82.7*
Cc1ccc(NC2C(=O)NC(=O)NC2=O)cc1,79.6*,x,-0.1,x,-4.9,x,-1.9
CCc1cc[n+](C2=C([O-])c3ccccc3C(=O)/C2=N\S(=O)(=O)c2cccs2)cc1,56.6*,0.0,-4.1,102.3,3.0,i,62.3*
C(C#CCCCCCCCCC[n+]1ccccc1)#CCCCCCCCCC[n+]1ccccc1,33.7*,x,x,90.3,-1.0,i,68.8*
CNC(=S)NN=Cc1cc(Br)c(OCc2ccncc2)c(OC)c1,0.9,x,x,x,x,x,x
CC(C=NNC(=O)c1ccc(CN2c3cccc4cccc(c34)S2(=O)=O)cc1)c1ccccc1 (centres undefined),-90.7,x,x,x,x,x,x
Cc1ccc(N2CN=c3sc(=Cc4cccnc4)c(=O)n3C2)cc1,6.6,x,x,x,x,x,x
COC(=O)c1ccccc1NC1=C/C(=N\S(=O)(=O)c2cccs2)c2ccccc2C1=O,29.8*,-6.6,-3.5,115.9,4.2,i,54.5*!
O=C(CCC(=O)NC1CCCCC1)NN=Cc1ccncc1,3.6,x,x,x,x,x,x
Cc1cccc(NCC(=O)NN=Cc2c[nH]c3ccccc23)c1,2.4,x,x,x,x,x,x
CC(=O)N(N=C1Sc2ccccc2C1=O)c1cccc(C)c1,80.9*,x,x,x,x,x,72.0*
N=C1/C(=C/c2ccc(-c3cccc(C(=O)O)c3)o2)C(=O)N=C2SC=C(c3ccccc3)N12,25.8*,-5.8,-0.9,104.0,-13.9,i,66.4*
